TCR CD3 inh: human TCR-CD3 binding inhibition; inhibition, % at 9.4 µM; TAMRA-labeled TCR probe fluorescence, biochemical; hit rate 0.37% among 360,000;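 note: recombinant mutant TCR 2C K166C tagged with TAMRA read by polarization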
SIAE primary: inhibitors of human sialic acid acetylesterase SIAE; Q9HAT2; SIAE FP-Rh probe binding, fluorescence polarization; inhibition, % at 9.66 µM; hit rate 0.69% among 370,000;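 active = inhibition above a cutoff: mean of compounds within the control limits plus 3 SD of those, cut at about 17% in these data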
Target sequence (Q9HAT2 whole entry, looked up): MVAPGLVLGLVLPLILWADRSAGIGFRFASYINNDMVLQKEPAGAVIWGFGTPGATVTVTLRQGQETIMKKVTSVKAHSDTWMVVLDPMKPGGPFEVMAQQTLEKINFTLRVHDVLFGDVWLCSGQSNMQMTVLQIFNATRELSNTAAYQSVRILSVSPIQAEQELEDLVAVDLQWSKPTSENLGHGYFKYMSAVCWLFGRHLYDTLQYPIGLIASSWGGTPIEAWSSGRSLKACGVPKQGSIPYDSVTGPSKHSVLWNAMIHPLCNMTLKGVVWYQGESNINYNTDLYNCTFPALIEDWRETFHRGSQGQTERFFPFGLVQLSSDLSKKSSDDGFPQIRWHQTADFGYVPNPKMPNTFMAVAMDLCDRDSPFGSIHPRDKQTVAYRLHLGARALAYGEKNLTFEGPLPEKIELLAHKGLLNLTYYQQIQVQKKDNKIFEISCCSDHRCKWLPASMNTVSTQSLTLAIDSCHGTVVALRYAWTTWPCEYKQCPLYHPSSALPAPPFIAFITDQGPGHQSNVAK
mABHD4 FP: inhibits mouse alpha/beta hydrolase domain 4. inhibition, % at 8.92 µM. purified mABHD4, FP-Rh probe fluorescence polarization. AID 720543. Q8VD66. hit rate 0.54% among 370,000;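 active = inhibition exceeding the mean over every tested compound plus 3 SD, cut at about 30% in these data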
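assay system = mABHD4 protein | compound dosing = single nominal dose of 8.92 µM, 0.89% DMSO final | read-out basis = percent inhibition of probe binding, normalized to plate controls | schedule = Enzyme–compound pre-incubation 45 min, then probe 60 min, both 25 °C | detection = fluorescence polarization, excitation 525 nm, emission 598 nm, BODIPY TMR filters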
pPAFAH inh: inhibitors of human plasma PAF acetylhydrolase (pPAFAH) | Q13093 | recombinant pPAFAH, FP-rhodamine probe fluorescence polarization | inhibition, % at 3.39 µM | hit rate 1.5% among 330,000 | AID 463082;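 active = inhibition above the mean inhibition across the screen plus 3 SD, cut at about 25% in these data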;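 note: inhibitors block binding of the rhodamine activity-based probe so polarization drops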
HTRA1 inh: HTRA1 (human) protease inhibition. Q92743. recombinant HTRA1, FP-rhodamine activity-based probe, fluorescence polarization. inhibition, % at 5.96 µM. hit rate 0.5% among 340,000. AID 504803; in the data active = inhibition above about 36%
HTRA1 conf: confirmation of human HTRA1 inhibitors; shares compounds with HTRA1 inh; recombinant HTRA1, FP-rhodamine activity-based probe, fluorescence polarization; inhibition, % at 5.96 µM; hit rate 66% among 1,600;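 active = mean inhibition over three repeats above a set limit taken from the earlier primary screen, cut at about 37% in these data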;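 note: inhibitors block probe binding so polarization drops and inhibition rises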
BSA TAMRA ctr: counter-screen for TCR-CD3 interaction inhibitors: BSA probe; TAMRA-labeled BSA probe fluorescence counterscreen; shares compounds with TCR CD3 inh; AID 652035; hit rate 10% among 1,200; inhibition, % at 9.4 µM; in the data active = inhibition above about 23%
TCR-CD3 conf: TCR-CD3 interaction inhibition, confirmation; shares compounds with TCR CD3 inh; hit rate 48% among 1,200; TAMRA-labeled TCR probe fluorescence binding assay; inhibition, % at 9.4 µM; AID 652036
ABHD4 confirm: confirmation of mouse ABHD4 inhibitors; shares compounds with mABHD4 FP; AID 720658; hit rate 55% among 1,800; purified mABHD4, FP-Rh probe fluorescence polarization; inhibition, % at 8.92 µM;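 active = mean inhibition across replicates above the hit cutoff set in the primary screen, cut at about 30% in these data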
SIAE confirm: human SIAE inhibition, confirmation; shares compounds with SIAE primary; SIAE FP-Rh activity-based probe, fluorescence polarization; inhibition, % at 9.66 µM; hit rate 13% among 2,300; AID 1117263;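 active = mean inhibition of the replicates above the hit cutoff set in the primary screen, cut at about 17% in these data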;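 note: inhibitors lower polarization as more probe stays unbound to SIAE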
Each line names hits and unclear results; the compound was inactive in the other large screens (follow-up assays come after a bar, where shown). Only some compounds are listed: those with a hit (about 2.3% of all), similar ones and a draw of the others. Cut-off read from the data, not from the text of the source, unless noted: active = inhibition above about 19%; inactive = the rest.

COc1ccc(C(NC(C)=O)c2cc(Cl)c3cccnc3c2O)cc1 (stereo not drawn)	SIAE primary 19.1, HTRA1 inh 70.5 | HTRA1 conf 79.9 | SIAE confirm 19.5
Nc1nc2c(ncn2[C@@H]2O[C@H](C(=O)NCC(F)(F)F)[C@@H](O)[C@H]2O)c(=O)[nH]1	none (no result: pPAFAH inh, HTRA1 inh)
O=C(CSc1nnc(-c2ccccn2)n1-c1ccccc1)Nc1ccccc1-c1ccccc1	none (no result: TCR CD3 inh, pPAFAH inh, HTRA1 inh)
CC1=C(C(=O)N(C(C)C)C(C)C)CC(CC(=O)NCc2ccco2)C(=O)N1Cc1ccc(C(C)(C)C)cc1 (stereo not drawn)	none (no result: pPAFAH inh, HTRA1 inh)
CC(=O)NC(c1ccc(N(C)C)cc1)c1cc(Cl)c2cccnc2c1O (stereo not drawn)	SIAE primary 23.2, mABHD4 FP 29.7, HTRA1 inh 65.0 (no result: pPAFAH inh) | HTRA1 conf 82.0 | ABHD4 confirm 32.7 | SIAE confirm 24.1
COC(=O)C1CN(Cc2cn(Cc3ccc(Cl)cc3)nn2)CCS(=O)(=O)N1Cc1ccc(F)cc1 (stereo not drawn)	none (no result: TCR CD3 inh, pPAFAH inh, HTRA1 inh)
Oc1ccc(/C=N/N(c2ccccc2)c2ccccc2)c(O)c1O	SIAE primary 20.3, mABHD4 FP 39.2, pPAFAH inh 69.1, HTRA1 inh 68.3 | HTRA1 conf 78.9 | ABHD4 confirm 30.4 | SIAE confirm inactive
CCn1c(CSc2n[nH]c(N)n2)nc2cc(C(=O)O)ccc21	TCR CD3 inh 94.1, SIAE primary 35.9, pPAFAH inh 25.2, HTRA1 inh 42.6 | HTRA1 conf 66.7 | BSA TAMRA ctr 137.3 | TCR-CD3 conf 97.0 | SIAE confirm 31.3
O=C(C[C@H]1C=C[C@@H](NC(=O)Cc2cccnc2)[C@@H](CO)O1)NCc1ccc2c(c1)OCO2	none (no result: pPAFAH inh, HTRA1 inh)
Cc1[nH]n(-c2ncc(-c3ccccc3)s2)c(=O)c1C(c1ccc(Br)cc1)C(C#N)C#N (stereo not drawn)	SIAE primary 23.9, mABHD4 FP 50.5, pPAFAH inh 27.4, HTRA1 inh 39.1 | HTRA1 conf inactive | ABHD4 confirm 42.9 | SIAE confirm inactive
CCOC(=O)C1=CCN(S(=O)(=O)c2ccc(C)cc2)C1c1ccccc1 (stereo not drawn)	none (no result: pPAFAH inh, HTRA1 inh)
COC(=O)[C@]12C[C@H](CC(=O)NCc3cccs3)C(=O)N(Cc3ccc4c(c3)OCO4)C1=C[C@H](COCc1ccccc1)O[C@@H]2C	none (no result: pPAFAH inh, HTRA1 inh)
CCCCc1c(-c2cccc(Cl)c2)ncn1CCc1ccccc1OC	none (no result: pPAFAH inh, HTRA1 inh)
CN(C)/C=C1/Sc2ccccc2C1=O	none
C/C(=N/Nc1ccc([N+](=O)[O-])cc1)c1c[nH]c2ccccc12	SIAE primary 34.2, HTRA1 inh 45.8 (no result: pPAFAH inh) | HTRA1 conf 81.2 | SIAE confirm inactive
COCCCN1C(=O)[C@H](CC(=O)NCCCN2CCCC2=O)[C@]2(C(=O)OC)CCCCC=C12	none (no result: TCR CD3 inh, pPAFAH inh, HTRA1 inh)
O=C(CN1C(=O)c2ccccc2S1(=O)=O)NC1CCCCCC1	none
COc1cccc(Nc2ccc(N3CCCCC3)cc2)c1OC	none
O=[N+]([O-])c1cc([N+](=O)[O-])c2c(=Nc3ccccc3)n(-c3ccccc3)n(O)c2c1	TCR CD3 inh 26.4, SIAE primary 25.0, mABHD4 FP 55.5, HTRA1 inh 42.2 | HTRA1 conf 47.9 | ABHD4 confirm 48.0 | SIAE confirm inactive
CCN(CC)S(=O)(=O)c1cccc(C(=O)N[C@H](C(=O)OCC(=O)Nc2ccccc2)C(C)C)c1	none
O=C1/C(=C\c2ccc(O)c(O)c2)C(c2ccccc2)=NN1c1ccccc1	SIAE primary 28.0, HTRA1 inh 58.0 (no result: pPAFAH inh) | HTRA1 conf 97.1 | SIAE confirm inactive
CC(CCN1CCC(C(O)(c2ccccc2)c2ccccc2)CC1)Oc1ccc(C#N)cc1F (stereo not drawn)	none (no result: TCR CD3 inh, pPAFAH inh, HTRA1 inh)
Oc1ccc(N=Nc2ccc3c(c2)OCCO3)c2cccnc12	SIAE primary 20.4, pPAFAH inh 32.9, HTRA1 inh 50.2 | HTRA1 conf 69.1 | SIAE confirm inactive
COc1cc2c(cc1OC)C(c1cccc(Br)c1)CC(=O)N2 (stereo not drawn)	none (no result: pPAFAH inh)
COc1cc(-c2ccc(Nc3ccccc3C(=O)O)c(OC)c2)ccc1Nc1ccccc1C(=O)O	SIAE primary 30.5, mABHD4 FP 53.6, HTRA1 inh 42.4 (no result: pPAFAH inh) | HTRA1 conf 56.0 | ABHD4 confirm 80.2 | SIAE confirm 22.1
CCCC(=O)NC(c1ccc(OC)c(OC)c1)c1cc(Cl)c2cccnc2c1O (stereo not drawn)	SIAE primary 19.7, HTRA1 inh 46.4 | HTRA1 conf 66.1 | SIAE confirm inactive
O=S(=O)(Nc1ccc(N=Nc2ccc(O)c3ccccc23)cc1)c1ccccc1	SIAE primary 35.9, HTRA1 inh 44.2 | HTRA1 conf inactive | SIAE confirm inactive
Cc1cc2nc3ccc(N(C)C)cc3nc2cc1N	TCR CD3 inh 93.0, SIAE primary 29.7, mABHD4 FP 56.8, pPAFAH inh 31.7, HTRA1 inh 66.0 | HTRA1 conf 59.8 | BSA TAMRA ctr 48.3 | TCR-CD3 conf 72.3 | ABHD4 confirm inactive | SIAE confirm 31.8
COC(=O)c1ccc(-n2c(C)cc(C(=O)COC(=O)C3=COCCO3)c2C)cc1	none
COc1ccccc1NC(=O)C(Cc1ccc(Cl)cc1)c1nn[nH]n1 (stereo not drawn)	none
CC(=O)NC(c1ccccc1)c1cc(Cl)c2cccnc2c1O (stereo not drawn)	SIAE primary 20.2, HTRA1 inh 70.5 | HTRA1 conf 72.1 | SIAE confirm 17.2
COc1ccc(-c2cccc(N3CCN(c4ccccn4)CC3)n2)cc1OC	none (no result: pPAFAH inh, HTRA1 inh)
COc1ccccc1CN1C(=O)CN(C2CCCCCC2)C(=O)C1c1ccc(F)cc1 (stereo not drawn)	none
Cc1ccccc1Cn1cc(COC(=O)N2CCOCC2)nn1	none (no result: TCR CD3 inh, pPAFAH inh, HTRA1 inh)
N#C/C(=C/c1ccc(N2CCCCC2)o1)C(=O)Nc1ccc2ccccc2c1	SIAE primary 20.8, HTRA1 inh 36.5 (no result: pPAFAH inh) | HTRA1 conf 39.5 | SIAE confirm inactive
CN(/N=C/c1ccc(O)cc1O)c1ncc(C(F)(F)F)cc1Cl	SIAE primary 18.7, HTRA1 inh 56.4 | HTRA1 conf 88.9 | SIAE confirm inactive
C=CCOc1c(Cl)cc(CNc2ccc(C)c(Cl)c2)cc1OC	none (no result: TCR CD3 inh, SIAE primary, mABHD4 FP, HTRA1 inh)
